Several values for one entry are separate records, joined by “and”; a condition that tells them apart may be missing. Equal values may be shown once.

Sequence of Hypoxia-inducible factor 1-alpha (Homo sapiens) (Q16665 whole entry, looked up): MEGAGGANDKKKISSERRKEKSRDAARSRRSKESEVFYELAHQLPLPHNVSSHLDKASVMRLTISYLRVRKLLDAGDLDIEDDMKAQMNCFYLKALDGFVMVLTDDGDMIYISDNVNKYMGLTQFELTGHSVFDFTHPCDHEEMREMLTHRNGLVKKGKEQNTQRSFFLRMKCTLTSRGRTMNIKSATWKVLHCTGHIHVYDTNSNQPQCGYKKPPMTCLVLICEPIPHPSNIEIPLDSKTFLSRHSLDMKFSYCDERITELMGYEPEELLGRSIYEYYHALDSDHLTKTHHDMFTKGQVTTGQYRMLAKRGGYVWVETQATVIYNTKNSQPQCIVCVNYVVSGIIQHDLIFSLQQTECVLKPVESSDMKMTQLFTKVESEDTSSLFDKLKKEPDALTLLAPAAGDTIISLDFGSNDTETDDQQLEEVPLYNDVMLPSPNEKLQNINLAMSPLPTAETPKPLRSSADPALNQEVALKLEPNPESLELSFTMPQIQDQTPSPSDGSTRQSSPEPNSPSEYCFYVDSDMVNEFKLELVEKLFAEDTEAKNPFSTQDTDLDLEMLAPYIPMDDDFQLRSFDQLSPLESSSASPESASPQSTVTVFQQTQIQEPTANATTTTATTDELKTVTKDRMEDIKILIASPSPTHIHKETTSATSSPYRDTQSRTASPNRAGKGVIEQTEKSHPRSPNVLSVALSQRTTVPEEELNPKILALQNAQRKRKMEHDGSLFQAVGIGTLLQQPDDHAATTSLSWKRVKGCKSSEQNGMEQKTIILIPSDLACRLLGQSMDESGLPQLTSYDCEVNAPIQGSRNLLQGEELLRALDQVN

In this experiment the target is Hypoxia-inducible factor 1-alpha (Homo sapiens) (UniProt Q16665). Put plainly: HIF-1a and HIF-2a reporter inhibitors, SAR follow-up, cell-based, luminescence, MIAPaCa-2, 786-0, panel (AID 652011). Particulars: MIAPaCa-2/PANC HIF reporter, luciferase luminescence, desferoxamine, overnight, HIF1a, run 2; at 99 µM (top of the series). In a few lines:
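Detection: luminescence, One-Glo; Reagent: desferoxamine; Incubation: overnight seeding and compound exposure, 37 °C, 5% CO2, 10-min detection.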
In general, inhibition refers to the relative decrease from the control value, in per cent. Take `CCNC(=O)CCc1nc(-c2c(Cl)cccc2Cl)no1`: the inhibition was determined as 28.8%.
Turning to `O=C(O)CCc1nc(-c2ccccc2)no1`, the inhibition amounted to 16.7%.
Turning to `CC(C)(C)c1ccc(-c2noc(CCC(=O)NC3CCCC3)n2)cc1`, the inhibition worked out at 81.4%.
Consider `CCOc1ccc(-c2noc(CCC(=O)O)n2)cc1`, for which the inhibition came to 70.3%.
With `CC(C)(C)c1ccc(-c2noc(CCC(=O)Nc3ccccc3)n2)cc1`, the inhibition is 60.5%.
The value for `CCNC(=O)CCc1nc(-c2ccccc2)no1` was -23.4%; that for `CCC(C)NC(=O)CCc1nc(-c2ccccc2)no1` (stereo not given) was -19.7%.
As for `CC(C)(C)c1ccc(-c2noc(CCC(=O)NCc3ccco3)n2)cc1`, the figure is 93.7% and 85.5%; as for `CC(C)c1ccc(-c2noc(CCC(=O)NC(C)(C)C)n2)cc1`, 38.8%.
The value for `CCNC(=O)CCc1nc(-c2cccc(F)c2)no1` was -31.8%; that for `CC(C)(C)c1ccc(-c2noc(CCC(=O)NCC3CCCO3)n2)cc1` (stereo not given) was 8.05%; that for `CC(C)NC(=O)CCc1nc(-c2ccc(C(C)(C)C)cc2)no1` was 26.5%.
Turning to `CCCCc1ccc(-c2noc(CCC(=O)NCC)n2)cc1`, the inhibition came to 17.4%.
As for `CCNC(=O)CCc1nc(-c2cccc(C)c2)no1`, the figure is -31.6%.
For `CNC(=O)CCc1nc(-c2ccc(F)cc2)no1`, the inhibition is -36.7%.
As for `CCCCc1ccc(-c2noc(CCC(=O)NC3CC3)n2)cc1`, the figure is 36%.
As for `CC(C)(C)NC(=O)CCc1nc(-c2ccc(C(C)(C)C)cc2)no1`, the inhibition came to 96.7%.
On to `CNC(=O)CCc1nc(-c2ccc(C)cc2)no1`, for which the inhibition turned out to be 20.3%.
Consider `CCN(CC)C(=O)CCc1nc(-c2ccc(C(C)(C)C)cc2)no1`, for which the inhibition is 27.4% and 77.3%.
The value for `CC(C)(C)c1ccc(-c2noc(CCC(=O)NC3CCCCC3)n2)cc1` was 55.9%; that for `COC(=O)CCc1nc(-c2ccc(C(C)(C)C)cc2)no1` was 93.8%.
Take `CCOc1ccccc1NC(=O)CCc1nc(-c2ccc(C(C)(C)C)cc2)no1`: the inhibition was 60%.
As for `CC(C)(C)c1ccc(-c2noc(CCC(N)=O)n2)cc1`, the inhibition is 31.2% and -6.5%.
For `O=C(CCc1nc(-c2ccccc2)no1)NC1CC1`, the inhibition is -23.4%.
As to `CC(C)CNC(=O)CCc1nc(-c2ccc(C(C)(C)C)cc2)no1`, the inhibition was 2.19%.
Consider `CC(C)(C)c1ccc(-c2noc(CCC(=O)NC3CC3)n2)cc1`, for which the inhibition was -29.7%.
As for `COc1ccccc1NC(=O)CCc1nc(-c2ccc(C(C)(C)C)cc2)no1`, the figure is 81.3%; as for `CC(C)(C)c1ccc(-c2noc(CCC(=O)Nc3cccc([N+](=O)[O-])c3)n2)cc1`, 91.4%.
Regarding `CCNC(=O)CCc1nc(-c2ccc(C(C)(C)C)cc2)no1`, the inhibition is 10.5% and -4.06%.
Regarding `CCCNC(=O)CCc1nc(-c2ccc(C(C)(C)C)cc2)no1`, the inhibition amounted to 9.39%.

(Values after PubChem BioAssay AID652011 (Sanford-Burnham Center for Chemical Genomics, 2013).)
